Assay results from ChEMBL document CHEMBL3232871, “Synthesis and structure-activity analysis of diphenylpyrazolodiazene inhibitors of the HIV-1 Nef virulence factor” (Bioorg Med Chem Lett, 2014).
Activity calls are given as the source filed them. The rule behind the calls is not given here.

Legend:
[1] = Cytotoxicity against human TZM-bl cells by Cell Titer Blue cell viability assay; type: cell-based
Summary of the method: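 Viability of TZM-bl reporter cells was measured by Cell Titer Blue at the same compound concentration used in the HIV-1 infectivity assay (3 μM).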

[2] = test system: TZM-bl; test: Inhibition of HIV protein Nef in TZM-bl cells assessed decrease in HIV infectivity at 3 uM after 48 hrs by TZM-bl HIV infectivity assay; type: cell-based; conditions: Human immunodeficiency virus
Summary of the method: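 TZM-bl reporter cells (HIV-1 LTR-driven luciferase) received compound at 3 μM and were then infected with wild-type HIV-1 NL4-3. Luciferase was read 48 h later. Signal from cells infected with Nef-defective HIV was subtracted, and values are mean percent of untreated-cell control ± SEM.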

NC(=O)n1nc(-c2ccc([N+](=O)[O-])cc2)c(/N=N/c2ccc(Cl)cc2)c1O
Activity [1]: Non-toxic

COc1cccc(/N=N/c2c(-c3ccc([N+](=O)[O-])cc3)nn(C(N)=S)c2O)c1
Activity [1]: Non-toxic
Nef inhibition activity call (active/inactive) [2]: inactive

NC(=S)n1nc(-c2ccc(C(F)(F)F)cc2)c(/N=N/c2cccc(Cl)c2)c1O
Activity [1]: Non-toxic
Nef inhibition activity call (active/inactive) [2]: Active

Oc1[nH]nc(-c2ccccc2)c1/N=N/c1ccccc1
Activity [1]: Non-toxic
Nef inhibition activity call (active/inactive) [2]: inactive

COc1ccccc1/N=N/c1c(-c2ccc([N+](=O)[O-])cc2)nn(C(N)=S)c1O
Activity [1]: Non-toxic
Nef inhibition activity call (active/inactive) [2]: inactive

NC(=S)n1nc(-c2ccccc2)c(/N=N/c2cccc(Cl)c2)c1O
Activity [1]: Non-toxic
Nef inhibition activity call (active/inactive) [2]: inactive

NC(=O)n1nc(-c2ccc(F)cc2)c(/N=N/c2cncc(Cl)c2)c1O
Activity [1]: Non-toxic

COc1ccc(-c2nn(C(N)=S)c(O)c2/N=N/c2cccc(Cl)c2)cc1
Activity [1]: Non-toxic
Nef inhibition activity call (active/inactive) [2]: inactive

Oc1[nH]nc(-c2ccc(F)cc2)c1/N=N/c1cncc(Cl)c1
Activity [1]: Non-toxic
Nef inhibition activity call (active/inactive) [2]: inactive

NC(=S)n1nc(-c2ccc([N+](=O)[O-])cc2)c(/N=N/c2ccccc2F)c1O
Activity [1]: Non-toxic

NC(=S)n1nc(-c2ccc([N+](=O)[O-])cc2)c(/N=N/c2cccc(F)c2)c1O
Activity [1]: Non-toxic

COc1ccc(/N=N/c2c(-c3ccc([N+](=O)[O-])cc3)n[nH]c2O)cc1
Activity [1]: Non-toxic
Nef inhibition activity call (active/inactive) [2]: Active

NC(=S)n1nc(-c2ccc([N+](=O)[O-])cc2)c(/N=N/c2cccnc2)c1O
Activity [1]: Non-toxic
Nef inhibition activity call (active/inactive) [2]: Active

NC(=S)n1nc(-c2ccc([N+](=O)[O-])cc2)c(/N=N/c2ccccc2Cl)c1O
Activity [1]: Non-toxic
Nef inhibition activity call (active/inactive) [2]: inactive

NC(=O)n1nc(-c2ccc([N+](=O)[O-])cc2)c(/N=N/c2cccnc2)c1O
Activity [1]: Non-toxic

NC(=O)n1nc(-c2ccc(F)cc2)c(/N=N/c2cccc(Cl)c2)c1O
Activity [1]: Non-toxic
Nef inhibition activity call (active/inactive) [2]: Active

NC(=S)n1nc(-c2ccc([N+](=O)[O-])cc2)c(/N=N/c2ccc(Cl)cc2)c1O
Activity [1]: Non-toxic
Nef inhibition activity call (active/inactive) [2]: Active

NC(=S)n1nc(-c2ccc([N+](=O)[O-])cc2)c(/N=N/c2cncc(Cl)c2)c1O
Activity [1]: Non-toxic
Nef inhibition activity call (active/inactive) [2]: Active

NC(=S)n1nc(-c2ccc([N+](=O)[O-])cc2)c(/N=N/c2cccc(Cl)c2)c1O
Activity [1]: Non-toxic

NC(=O)n1nc(-c2ccc([N+](=O)[O-])cc2)c(/N=N/c2cccc(Cl)c2)c1O
Activity [1]: Non-toxic
Nef inhibition activity call (active/inactive) [2]: inactive

Oc1[nH]nc(-c2ccc(F)cc2)c1/N=N/c1cccnc1
Activity [1]: Non-toxic

NC(=O)n1nc(-c2ccc(F)cc2)c(/N=N/c2cccnc2)c1O
Activity [1]: Non-toxic

NC(=S)n1nc(-c2ccc([N+](=O)[O-])cc2)c(/N=N/c2ccc(F)cc2)c1O
Activity [1]: Non-toxic

NC(=O)n1nc(-c2ccc([N+](=O)[O-])cc2)c(/N=N/c2cncc(Cl)c2)c1O
Activity [1]: Non-toxic
